From ChEMBL document CHEMBL4004857, “Synthesis and biological evaluation of novel pyrazolic chalcone derivatives as novel hepatocellular carcinoma therapeutics” (Eur J Med Chem, 2017) come the findings set out here.

Usually IC50 stands for the point on the concentration scale where inhibition reaches its midpoint.

Calls of active or inactive are those of the source. The rule behind the calls is not given here.

Test [1] has as its system Huh-7. The test is described as follows: Cytotoxicity against human HuH7 cells assessed as growth inhibition after 72 hrs by SRB assay. Format: functional, cell-based. The conditions noted are these: Huh-7, 72 h. The gist of the method: (§1)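 Cells seeded at 2000–3000 per well and grown 24 h at 37C, then treated in triplicate with compounds dissolved in DMSO over a 40–0.3 range for 72 h. Cells were fixed with 10% TCA for 1 h, stained with 0.4% SRB in 1% acetic acid, washed with 1% acetic acid and air-dried. Bound dye was solubilized in 10 mM Tris base and read at 515 nm. % inhibition and IC50 were calculated against DMSO-only controls.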

Test [2] concerns MCF7. Description: Cytotoxicity against human MCF7 cells assessed as growth inhibition after 72 hrs by SRB assay. The settings on record: MCF7, 72 h. The class given is functional, cell-based. The gist of the method: as §1
A general note: In SRB staining, fixed cells bind dye roughly in proportion to their protein.

Test [3] concerns HCT-116. Description: Cytotoxicity against human HCT116 cells assessed as growth inhibition after 72 hrs by SRB assay. Format: functional, cell-based. The conditions noted are these: HCT-116, 72 h. The gist of the method:
as §1

The species entered for test [4] is Homo sapiens. The test is described as follows: Inhibition of tubulin polymerization (unknown origin).

Consider `COc1cc(C(=O)/C=C/c2cn(-c3ccccc3)nc2-c2ccsc2)cc(OC)c1OC`, for which the IC50 is 3.6 µM in test [1], 4.9 µM in test [2] and 3.2 µM in test [3]. For the same molecule, the inhibition result in test [4] is “inactive”.

Turning to `COc1ccc(C(=O)/C=C/c2cn(-c3ccccc3)nc2-c2ccncc2)c(OC)c1`, the half-maximal inhibitory concentration (IC50) in test [1] is 4.4 µM; in test [2], 8.8 µM; in test [3], 4.4 µM. In addition, the inhibition entry in test [4] is “inactive”.

Consider `COc1cc(C(=O)/C=C/c2cn(-c3ccccc3)nc2-c2ccc3c(c2)OCO3)cc(OC)c1OC`, for which the concentration for half-maximal inhibition (IC50) in test [1] stood at 11.7 µM; in test [2], 10.9 µM; in test [3], 8.3 µM. For the same molecule, the inhibition result in test [4] is “inactive”.

In the case of `COc1cc(OC)c(C(=O)/C=C/c2cn(-c3ccccc3)nc2-c2ccsc2)c(OC)c1`, the IC50 turned out to be 6.1 µM in test [1], 2.7 µM in test [2] and 5.2 µM in test [3]. The inhibition result in test [4] is “inactive”.

As for `O=C(/C=C/c1cn(-c2ccccc2)nc1-c1cccnc1)c1cc[nH]c1`, the results for the IC50 in test [1], in test [2] and in test [3] were 3.3 µM, 6.9 µM and 7.4 µM, respectively. In addition, in test [4], the inhibition entry is “inactive”.

Take `COc1ccc(C(=O)/C=C/c2cn(-c3ccccc3)nc2-c2ccc3c(c2)OCO3)c(OC)c1OC`: the IC50 was found to be 10.8 µM in test [1], 7.4 µM in test [2] and 3.2 µM in test [3]. The inhibition entry in test [4] was “inactive”.

Regarding `COc1cc(C(=O)/C=C/c2cn(-c3ccccc3)nc2-c2ccncc2)cc(OC)c1OC`, the IC50 came to 3.5 µM in test [1], 3.5 µM in test [2] and 0.3 µM in test [3]. For the same molecule, the inhibition result in test [4] is “inactive”.

In the case of `COc1ccc(OC)c(C(=O)/C=C/c2cn(-c3ccccc3)nc2-c2ccsc2)c1`, the half-inhibitory concentration (IC50) amounted to 2.1 µM in test [1], 0.4 µM in test [2] and 3.4 µM in test [3]. In addition, the inhibition result in test [4] is “inactive”.

Turning to `COc1ccc(C(=O)/C=C/c2cn(-c3ccccc3)nc2-c2ccncc2)c(OC)c1OC`, the IC50 in test [1] came out at 3.7 µM; in test [2], 3.3 µM; in test [3] it was 1.3 µM. Moreover, the inhibition entry in test [4] was “inactive”.

As to `O=C(/C=C/c1cn(-c2ccccc2)nc1-c1cccnc1)c1ccc2c(c1)OCO2`, the results for the 50% inhibitory concentration (IC50) in test [1], in test [2] and in test [3] were 6.7 µM, 5.6 µM and 1.8 µM, respectively. Also, the inhibition result in test [4] was “inactive”.

With `COc1ccc(C(=O)/C=C/c2cn(-c3ccccc3)nc2-c2ccsc2)c(OC)c1OC`, the concentration for half-maximal inhibition (IC50) came out at 4.2 µM in test [1], 7.4 µM in test [2] and 5.8 µM in test [3]. For the same molecule, the inhibition result in test [4] is “inactive”.

`Nc1nc(Cl)nc2c1ncn2[C@H]1C[C@H](O)[C@@H](CO)O1` [CLADRIBINE]: the IC50 in test [1] amounted to 1.8 µM; in test [2], 2 µM; in test [3], 0.3 µM.

Take `O=C(/C=C/c1cn(-c2ccccc2)nc1-c1ccncc1)c1ccc2c(c1)OCO2`: the IC50 amounted to 0.4 µM in test [1], 0.8 µM in test [2] and 5.3 µM in test [3]. Further, in test [4], the inhibition result is “inactive”.

In the case of `COc1ccc(C(=O)/C=C/c2cn(-c3ccccc3)nc2-c2ccc3c(c2)OCO3)c(OC)c1`, the results for the IC50 in test [1], in test [2] and in test [3] were 19 µM, 14.5 µM and 8.6 µM, respectively. Further, the inhibition result in test [4] is “inactive”.

Take `COc1cc(OC)c(C(=O)/C=C/c2cn(-c3ccccc3)nc2-c2ccc3c(c2)OCO3)c(OC)c1`: the results for the concentration for half-maximal inhibition (IC50) in test [1], in test [2] and in test [3] were 6.7 µM, 11.5 µM and 10.8 µM, respectively. In addition, the inhibition result in test [4] was “inactive”.

`O=C(/C=C/c1cn(-c2ccccc2)nc1-c1ccsc1)c1ccccc1`: the IC50 in test [1] came out at 4.7 µM; in test [2], 1.9 µM; in test [3], 5.1 µM. Moreover, the inhibition entry in test [4] was “inactive”.

With `O=C(/C=C/c1cn(-c2ccccc2)nc1-c1ccc2c(c1)OCO2)c1cc[nH]c1`, the 50% inhibitory concentration (IC50) amounted to 9.2 µM in test [1], 9.9 µM in test [2] and 20.3 µM in test [3]. Besides, in test [4], the inhibition entry is “inactive”.

As to `O=C(/C=C/c1cn(-c2ccccc2)nc1-c1cccnc1)c1ccsc1`, the results for the IC50 in test [1], in test [2] and in test [3] were 1.7 µM, 0.5 µM and 1.3 µM, respectively. Moreover, in test [4], the inhibition result is “inactive”.

Regarding `COc1ccc(C(=O)/C=C/c2cn(-c3ccccc3)nc2-c2ccsc2)c(OC)c1`, the IC50 came to 3 µM in test [1], 9 µM in test [2] and 2.2 µM in test [3]. Moreover, the inhibition entry in test [4] was “inactive”.

As to `COc1ccc(C(=O)/C=C/c2cn(-c3ccccc3)nc2-c2ccc3c(c2)OCO3)cc1OC`, the IC50 in test [1] turned out to be 15.4 µM; in test [2] it was 11.7 µM; in test [3], 11.4 µM. Further, the inhibition result in test [4] is “inactive”.

In the case of `O=C(/C=C/c1cn(-c2ccccc2)nc1-c1cccnc1)c1ccccc1`, the results for the IC50 in test [1], in test [2] and in test [3] were 2.3 µM, 4.1 µM and 2 µM, respectively. The inhibition result in test [4] is “inactive”.

For `COc1ccc(C(=O)/C=C/c2cn(-c3ccccc3)nc2-c2ccncc2)cc1OC`, the half-inhibitory concentration (IC50) in test [1] is 2 µM; in test [2], 4.3 µM; in test [3], 1.2 µM. Moreover, the inhibition result in test [4] is “inactive”.

On to `COc1ccc(C(=O)/C=C/c2cn(-c3ccccc3)nc2-c2cccnc2)c(OC)c1OC`, for which the figures for the IC50 in test [1], in test [2] and in test [3] were 2.3 µM, 1.4 µM and 1.1 µM, respectively. For the same molecule, in test [4], the inhibition entry was “inactive”.

With `COc1cc(C(=O)/C=C/c2cn(-c3ccccc3)nc2-c2cccnc2)cc(OC)c1OC`, the values for the 50% inhibitory concentration (IC50) in test [1], in test [2] and in test [3] were 1.9 µM, 14.5 µM and 8.6 µM, respectively. Further, the inhibition entry in test [4] was “inactive”.

`O=C(/C=C/c1cn(-c2ccccc2)nc1-c1cccnc1)c1c[nH]c2ccccc12`: the 50% inhibitory concentration (IC50) in test [1] was 3.2 µM; in test [2] it was 2.6 µM; in test [3], 6.4 µM. Also, in test [4], the inhibition result was “inactive”.

Regarding `O=C(/C=C/c1cn(-c2ccccc2)nc1-c1ccc2c(c1)OCO2)c1ccccc1`, the results for the IC50 in test [1], in test [2] and in test [3] were 10.5 µM, 11.1 µM and 1.16 µM, respectively. In addition, the inhibition result in test [4] was “inactive”.

Regarding `O=C(/C=C/c1cn(-c2ccccc2)nc1-c1cccnc1)c1ccccn1`, the IC50 in test [1] amounted to 6.4 µM; in test [2], 4.2 µM; in test [3] it was 2.1 µM. For the same molecule, in test [4], the inhibition result is “inactive”.

Regarding `COc1ccc(C(=O)/C=C/c2cn(-c3ccccc3)nc2-c2cccnc2)cc1OC`, the figures for the half-inhibitory concentration (IC50) in test [1], in test [2] and in test [3] were 3.1 µM, 1.7 µM and 4.3 µM, respectively. Besides, in test [4], the inhibition result is “inactive”.

As to `COc1ccc(C(=O)/C=C/c2cn(-c3ccccc3)nc2-c2cccnc2)c(OC)c1`, the half-maximal inhibitory concentration (IC50) was 2.4 µM in test [1], 2.3 µM in test [2] and 1.3 µM in test [3]. Moreover, in test [4], the inhibition result was “inactive”.

Turning to `O=c1[nH]cc(F)c(=O)[nH]1` [FLUOROURACIL], the 50% inhibitory concentration (IC50) in test [1] was 21 µM; in test [2] it was 1.4 µM; in test [3], 18.4 µM.

Turning to `COc1ccc(C(=O)/C=C/c2cn(-c3ccccc3)nc2-c2ccsc2)cc1OC`, the concentration for half-maximal inhibition (IC50) in test [1] was 2.9 µM; in test [2], 2.8 µM; in test [3], 1.6 µM. Moreover, the inhibition entry in test [4] is “inactive”.
